Source: ChEMBL document CHEMBL2417477, “Synthesis and antibacterial activity of doxycycline neoglycosides” (J Nat Prod, 2013)
Values after ≈ are worked out from the molar mass of the structure shown.

Assays:
Escherichia coli [1] = test: Antibacterial activity against tetracycline-sensitive Escherichia coli ATCC 25922 assessed as growth inhibition; assay type: functional
Staphylococcus aureus = test: Antibacterial activity against tetracycline-resistant Staphylococcus aureus R2507 assessed as growth inhibition; assay type: functional
Escherichia coli [2] = test: Antibacterial activity against tetracycline-resistant Escherichia coli 1-849 assessed as growth inhibition; assay type: functional
[3] = Cytotoxicity against human A549 cells assessed as cell viability at 10 uM after 2 days by Alamar Blue assay relative to control; assay type: cell-based; settings: read-out: Activity
Outline: (§1)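 Resazurin (AlamarBlue) read-out of residual metabolic activity. A549 grown in DMEM/F-12 Kaighn's and IMR 90 in MEM/EBSS, both with 10% heat-inactivated FBS, penicillin/streptomycin and 2 mM L-glutamine. Seeded at 2 × 10^3 cells/well, held 24 h at 37 °C in 5% CO2, then exposed to 10 μM final for 2 days. Controls: 1.5 mM H2O2 and 10 μg/ml actinomycin D.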

[4] = Cytotoxicity against human IMR90 cells assessed as cell viability at 10 uM after 2 days by Alamar Blue assay relative to control; assay type: cell-based; settings: IMR-90 cells, read-out: Activity; outline: as §1
[5] = Stability of the compound in DMSO at -20 degC at 3 mM after 12 months by HPLC analysis; assay type: physicochemical; settings: 8766 h, 3000 µM

Row | SMILES | MIC (Escherichia coli [1]) | MIC (Staphylococcus aureus) | MIC (Escherichia coli [2]) | viability at 48 h, 10 µM [3] | viability at 48 h, 10 µM [4] | Stability [5]
1 | C[C@H]1c2ccc(N)c(O)c2C(=O)C2=C(O)[C@]3(O)C(=O)C(C(N)=O)=C(O)[C@@H](N(C)C)[C@@H]3[C@@H](O)[C@@H]21 | 1 µg/mL (≈ 2.18 µM) | 4 µg/mL (≈ 8.71 µM) | 2 µg/mL (≈ 4.35 µM) | – | – | –
2 | CON(CC(=O)Nc1ccc2c(c1O)C(=O)C1=C(O)[C@]3(O)C(=O)C(C(N)=O)=C(O)[C@@H](N(C)C)[C@@H]3[C@@H](O)[C@@H]1[C@H]2C)[C@@H]1O[C@H](CO)[C@@H](O)[C@H](O)[C@H]1N | 8 µg/mL (≈ 11.3 µM) | 32 µg/mL (≈ 45.2 µM) | 32 µg/mL (≈ 45.2 µM) | 95.6% | 102% | –
3 | CONCC(=O)Nc1ccc2c(c1O)C(=O)C1=C(O)[C@]3(O)C(=O)C(C(N)=O)=C(O)[C@@H](N(C)C)[C@@H]3[C@@H](O)[C@@H]1[C@H]2C | 4 µg/mL (≈ 7.32 µM) | 4 µg/mL (≈ 7.32 µM) | 8 µg/mL (≈ 14.6 µM) | 95.9% | 99.2% | –
4 | CON(CC(=O)Nc1ccc2c(c1O)C(=O)C1=C(O)[C@]3(O)C(=O)C(C(N)=O)=C(O)[C@@H](N(C)C)[C@@H]3[C@@H](O)[C@@H]1[C@H]2C)[C@H]1O[C@H](CO)[C@@H](O)[C@H](O)[C@H]1N | 4 µg/mL (≈ 5.65 µM) | 4 µg/mL (≈ 5.65 µM) | 4 µg/mL (≈ 5.65 µM) | 99.1% | 94.6% | Stable
5 | CON(CC(=O)Nc1ccc2c(c1O)C(=O)C1=C(O)[C@]3(O)C(=O)C(C(N)=O)=C(O)[C@@H](N(C)C)[C@@H]3[C@@H](O)[C@@H]1[C@H]2C)[C@H]1CC[C@H](N(C)C)[C@@H](C)O1 | 4 µg/mL (≈ 5.82 µM) | 16 µg/mL (≈ 23.3 µM) | 32 µg/mL (≈ 46.5 µM) | 96.9% | 101% | –
6 | CON(CC(=O)Nc1ccc2c(c1O)C(=O)C1=C(O)[C@]3(O)C(=O)C(C(N)=O)=C(O)[C@@H](N(C)C)[C@@H]3[C@@H](O)[C@@H]1[C@H]2C)[C@@H]1O[C@H](CO)[C@@H](O)[C@H](O)[C@H]1NC(=O)C(F)(F)F | 4 µg/mL (≈ 4.98 µM) | 16 µg/mL (≈ 19.9 µM) | 32 µg/mL (≈ 39.8 µM) | 98.7% | 109% | –
7 | CON(CC(=O)Nc1ccc2c(c1O)C(=O)C1=C(O)[C@]3(O)C(=O)C(C(N)=O)=C(O)[C@@H](N(C)C)[C@@H]3[C@@H](O)[C@@H]1[C@H]2C)C1O[C@H](CO)[C@@H](O)[C@H](OC(C)C(=O)O)[C@H]1NC(C)=O (mixture of isomers) | 8 µg/mL | 16 µg/mL | 32 µg/mL | 97.7% | 104% | –
8 | CON(CC(=O)Nc1ccc2c(c1O)C(=O)C1=C(O)[C@]3(O)C(=O)C(C(N)=O)=C(O)[C@@H](N(C)C)[C@@H]3[C@@H](O)[C@@H]1[C@H]2C)C1O[C@H](CO)[C@@H](O)[C@H](O)[C@@H]1N (mixture of isomers) | 4 µg/mL | 32 µg/mL | 32 µg/mL | 97.1% | 98.9% | –
9 | CON(CC(=O)Nc1ccc2c(c1O)C(=O)C1=C(O)[C@]3(O)C(=O)C(C(N)=O)=C(O)[C@@H](N(C)C)[C@@H]3[C@@H](O)[C@@H]1[C@H]2C)C1OC[C@@H](O)[C@@H](O)[C@@H]1O (mixture of isomers) | 8 µg/mL | 32 µg/mL | 64 µg/mL | 97.2% | 102% | –
10 | CON(CC(=O)Nc1ccc2c(c1O)C(=O)C1=C(O)[C@]3(O)C(=O)C(C(N)=O)=C(O)[C@@H](N(C)C)[C@@H]3[C@@H](O)[C@@H]1[C@H]2C)C1OC[C@H](O)[C@@H]1O (mixture of isomers) | 4 µg/mL | 32 µg/mL | 64 µg/mL | 98.2% | 99.3% | –
11 | C=CCOC(=O)N[C@H]1C(N(CC(=O)Nc2ccc3c(c2O)C(=O)C2=C(O)[C@]4(O)C(=O)C(C(N)=O)=C(O)[C@@H](N(C)C)[C@@H]4[C@@H](O)[C@@H]2[C@H]3C)OC)O[C@H](CO)[C@@H](O)[C@@H]1O (mixture of isomers) | 8 µg/mL | 8 µg/mL | 16 µg/mL | 98.8% | 97.6% | –
12 | C[C@H]1c2cccc(O)c2C(=O)C2=C(O)[C@]3(O)C(=O)C(C(N)=O)=C(O)[C@@H](N(C)C)[C@@H]3[C@@H](O)[C@@H]21.O [DOXYCYCLINE] | 1 µg/mL | 2 µg/mL | 8 µg/mL | – | – | –
